A short description of assay [1]: Immunosuppressive activity against PHA-stimulated proliferation in rat T-lymphocytes assessed as cell viability at 100 uM after 6 days by [3H]thymidine incorporation method relative to control. In kind it is functional. The following applies: read-out: Activity. The method in brief: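 Rat lymphocytes incubated 6 days at 37 °C with 100 μM compound; result expressed as percentage of viable lymphocytes.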

Assay [2] relates to T-cell. Description: Immunosuppressive activity against PHA-stimulated proliferation in rat T-lymphocytes assessed as cell viability at 0.01 to 0.1 uM […] by [3H]thymidine incorporation method relative to control. The class given is functional, cell-based.
Assay [3] can be described thus: Immunosuppressive activity against PHA-stimulated proliferation in rat T-lymphocytes assessed as cell viability at 1 uM […] by [3H]thymidine incorporation method relative to control. The settings on record: read-out: Activity. The class given is functional.
For assay [4], the system named is MGL8. Description: Growth inhibition of human MGL8 cells at 5 uM after 48 hrs. The class given is functional, cell-based. The gist of the method:
(§1)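 MGL-8 lymphoblasts seeded at 22 × 10⁴ cells/mL in stationary suspension in RPMI 1640 with 10% fetal calf serum, penicillin and streptomycin; 48 h at 37 °C; cells counted by Coulter counter; growth expressed as % of untreated control; significance tested (p < 0.01).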

The test system of assay [5] is Human alphaherpesvirus 2. The assay can be described thus: Antiviral activity against HSV2 infected in BHK cells assessed as reduction of viral plaque at 4 uM after 24 hrs. In kind it is functional. The method in brief: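 BHK confluent monolayers in 24-well trays; supernatant removed and 50 μL virus dilution added per well; 2 h at 37 °C, 5% CO2, 100% humidity with intermittent agitation. Eagle's medium containing tryptose phosphate broth and calf serum then added; viral plaques counted after 24 h.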

Assay [6] in a line: Growth inhibition of human MGL8 cells at 50 uM after 48 hrs relative to control. In kind it is functional. The settings on record: MGL8, 48 h, read-out: GI. The method in brief:
as §1

Assay [7] is described as follows: Growth inhibition of human MGL8 cells at 500 uM after 48 hrs relative to control. The settings on record: MGL8, 48 h, read-out: GI. The class given is functional. The gist of the method:
as §1

In assay [8] the test system is Pseudomonas aeruginosa. The assay can be described thus: Antibacterial activity against Pseudomonas aeruginosa at 1 mg/ml. The class given is functional, organism-based. The method in brief:
(§2)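 Organisms grown on agar plates at 37 °C. Compound dissolved at 1 mg/mL in methanol, applied to a 2-cm disk, and the disk placed on agar streaked with the organism.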

Assay [9] deals with Proteus vulgaris. The assay can be described thus: Antibacterial activity against Proteus vulgaris at 1 mg/ml. In kind it is functional, organism-based. The gist of the method:
as §2

The test system of assay [10] is Saccharomyces pastorianus. Description: Antifungal activity against Saccharomyces pastorianus at 1 mg/ml. In kind it is functional, organism-based. The gist of the method:
as §2

In assay [11] the test system is Bacillus subtilis. Description: Antibacterial activity against Bacillus subtilis at 1 mg/ml. In kind it is functional, organism-based. The gist of the method:
as §2

For assay [12], the system named is Neurospora crassa. The assay can be described thus: Antifungal activity against Neurospora crassa at 1 mg/ml. The class given is functional, organism-based. The gist of the method:
as §2

The test system of assay [13] is Escherichia coli. The assay can be described thus: Antibacterial activity against Escherichia coli at 1 mg/ml. The class given is functional, organism-based. The gist of the method:
as §2

The subject of assay [14] is Serratia marcescens. The assay can be described thus: Antibacterial activity against Serratia marcescens at 1 mg/ml. The class given is functional, organism-based. The gist of the method:
as §2

Assay [15] concerns Ralstonia solanacearum. Description: Antibacterial activity against Pseudomonas solanacearum at 1 mg/ml. In kind it is functional, organism-based. The gist of the method: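 Agar disk diffusion: test compound at 1 mg/mL in methanol, applied to a 2-cm disk laid on agar plates streaked with the organism.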
The test system of assay [16] is Candida albicans. Description: Antifungal activity against Candida albicans at 1 mg/ml. The class given is functional, organism-based. The gist of the method:
as §2

Assay [17] has as its system Salmonella enterica subsp. enterica serovar Gallinarum. Description: Antibacterial activity against Salmonella gallinarum at 1 mg/ml. The class given is functional, organism-based. The gist of the method:
as §2

Assay [18] relates to Micrococcus luteus. The assay can be described thus: Antibacterial activity against Sarcina lutea at 1 mg/ml. The class given is functional, organism-based. The method in brief: as §2
The test system of assay [19] is Staphylococcus aureus. The assay can be described thus: Antibacterial activity against Staphylococcus aureus at 1 mg/ml. In kind it is functional, organism-based. The method in brief: as §2

The structures appear in SMILES notation. Active and inactive are the calls of the source. No cut-off for these calls is given here.

As for `Nc1ccn([C@@H]2O[C@H](CO)[C@@H](O)[C@@H]2O)c(=O)n1` [CYTARABINE], in [1], the viability at 100 µM came out at 76%. Also, the outcome in assay [2] was inactive. For the same compound, the thymidine incorporation of control at 1 µM in assay [3] came to 18%.
Consider `O=c1[nH]c(=O)n([C@@H]2OC[C@@](O)(CO)[C@H]2O)cc1I`, for which the “growth inhibition (GI)” value in assay [4] was “inactive”. In addition, the result in assay [5] was inactive. The inhibition of growth at 50 µM in assay [6] turned out to be 24%. Further, the inhibition of growth at 500 µM in assay [7] was determined as 6%.
On to `O=c1ccn([C@@H]2OC[C@@](O)(CO)[C@H]2O)c(=O)[nH]1`, for which the outcome in assay [8], in assay [9], in [5], in assay [10], in assay [11] and in assay [12] was inactive. Besides, the result in assay [2], in assay [13], in assay [14], in [15], in assay [16] and in [17] was inactive. Also, the outcome in assay [18] and in assay [19] was inactive. Also, the “growth inhibition (GI)” value in assay [4] is “inactive”. For the same compound, the viability at 100 µM in [1] was determined as 90%. Further, the inhibition of growth at 50 µM in [6] came to 100%. In assay [3], the thymidine incorporation of control at 1 µM worked out at 16%. Moreover, the inhibition of growth at 500 µM in assay [7] was 72%.
`CC(=O)O[C@H]1[C@H](n2cc(I)c(=O)[nH]c2=O)OC[C@@]12COC(=O)O2`: the result in [8], in [9], in assay [10], in [11], in assay [12] and in assay [13] was inactive. For the same compound, the outcome in assay [14], in assay [15], in [16], in assay [17], in assay [18] and in assay [19] was inactive.
With `CC(=O)O[C@H]1[C@H](n2cc(Br)c(=O)[nH]c2=O)OC[C@@]12COC(=O)O2`, the outcome in [8], in [9], in [10], in [11], in [12] and in [13] was inactive. Further, the outcome in assay [14], in [15], in [16], in assay [17], in assay [18] and in assay [19] was inactive.
With `O=c1[nH]c(=O)n([C@@H]2O[C@H](CO)[C@@H](O)[C@H]2O)cc1I`, the “growth inhibition (GI)” value in [4] was “inactive”. Further, in assay [6], the inhibition of growth at 50 µM was 32%. Moreover, in assay [7], the inhibition of growth at 500 µM is 9%.
As for `O=c1[nH]c(=O)n([C@@H]2O[C@H](CO)[C@@H](O)[C@H]2O)cc1Br`, the “growth inhibition (GI)” value in assay [4] is “inactive”. For the same compound, the inhibition of growth at 50 µM in [6] is 40%. Moreover, the inhibition of growth at 500 µM in assay [7] was found to be 11%.
Regarding `Nc1ncnc2c1ncn2[C@@H]1O[C@H](CO)[C@@H](O)[C@@H]1O` [VIDARABINE], in [1], the viability at 100 µM came out at 94%. Besides, in [3], the thymidine incorporation of control at 1 µM turned out to be 71%.
As to `Cc1cn([C@@H]2OC[C@@](O)(CO)[C@H]2O)c(=O)[nH]c1=O`, the result in [8], in [9], in [5], in assay [10], in assay [11] and in assay [12] was inactive. In addition, the outcome in assay [2], in assay [13], in assay [14], in [15], in [16] and in [17] was inactive. The outcome in [18] and in assay [19] was inactive. Besides, in assay [4], the “growth inhibition (GI)” value is “inactive”. The viability at 100 µM in assay [1] amounted to 89%. Further, the inhibition of growth at 50 µM in [6] stood at 95%. For the same compound, in assay [3], the thymidine incorporation of control at 1 µM came to 56%. In addition, the inhibition of growth at 500 µM in [7] was 83%.
Regarding `Nc1ncnc2c1ncn2[C@@H]1OC[C@](O)(CO)[C@H]1O`, in assay [1], the viability at 100 µM came to 91%. In [2], the outcome was inactive. In addition, the thymidine incorporation of control at 1 µM in assay [3] worked out at 159%.
Regarding `NC(=O)c1ncn([C@@H]2O[C@H](CO)[C@@H](O)[C@H]2O)n1` [RIBAVIRIN], in assay [3], the thymidine incorporation of control at 1 µM is 127%.
In the case of `Nc1ncnc2c1ncn2[C@@H]1OC[C@@](O)(CO)[C@H]1O`, the Activity in [5] amounted to 42%. Also, the viability at 100 µM in assay [1] was determined as 85%. Further, the thymidine incorporation of control at 1 µM in [3] is 14%.
Turning to `O=c1[nH]c(=O)n([C@@H]2OC[C@@](O)(CO)[C@H]2O)cc1Br`, the “growth inhibition (GI)” value in assay [4] is “inactive”. Moreover, the result in assay [5] was inactive. In addition, the inhibition of growth at 50 µM in [6] is 52%. The inhibition of growth at 500 µM in assay [7] turned out to be 13%.

The values above are taken from ChEMBL document CHEMBL3244180, “Synthesis of branched-chain apiosylpyrimidines and their inhibition of lymphocyte proliferation” (1978).
